core dimer inh: blocks dimerization of HCV core protein. TR-FRET GST/Flag-core106 dimerization, 1536-well. inhibition, % at 5 µM. hit rate 0.33% among 300,000;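 active = inhibition above the mean of all tested compounds plus 3 SD, set per screening campaign, cut at about 45% in these data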
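System: GST-tagged and Flag-tagged HCV core protein residues 1-106 / Input: core106 proteins, GST 13.5 nM and Flag 17 nM / Buffer or medium: KF-containing HEPES buffer, pH 7.45, DTT, CHAPS, BSA / Probe or stimulus: Eu-anti-GST and XL665-anti-Flag labelled anti-tag antibodies / Schedule: 4 h, 22.5 °C incubation / Technique: TR-FRET 671 and 617 nm emission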
eIF4E 4G PPI: blocks eIF4E binding to eIF4G; P63073+Q04637; TR-FRET eIF4E-eIF4GI(517-606) binding, 2 h; inhibition, % at 21.7 µM; hit rate 0.37% among 220,000; AID 782;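 active = inhibition above about 30%, limit read from the data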
eIF4H FP inh: inhibitors of RNA binding by human eIF4H. inhibition, % at 35 µM. AID 2012. Q15056. eIF4H fluorescence polarization binding assay. hit rate 0.94% among 290,000;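 also: calls also rest on retests at 20 µM and on dose response follow-up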
PABP polyA inh: blocks human PABP binding to poly(A) RNA; P11940; fluorescence polarization; calls only at 35 µM; hit rate 1% among 290,000; AID 2014;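 also: calls also rest on retests at 20 µM and on dose response follow-up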
PABP1 MLLE inh: blocks PAM2 peptide binding to the PABP1 MLLE domain | P11940 | GST-MLLE / FITC-PAM2 fluorescence polarization | AID 588489 | hit rate 0.36% among 360,000 | inhibition, % at 20 µM; in the data active = inhibition above about 35%, passing the limit was not always enough
SUMO HTRF inh: inhibitors of human SUMOylation (UBC9) | inhibition, % at 35 µM | hit rate 0.36% among 290,000 | HTRF SUMOylation assay, SAE1/SAE2 + UBC9, in vitro; in the data active = inhibition above about 50%, passing the limit was not always enough; inconclusive = no clear call, values can overlap the other calls
Target sequence (P63279 whole entry, looked up): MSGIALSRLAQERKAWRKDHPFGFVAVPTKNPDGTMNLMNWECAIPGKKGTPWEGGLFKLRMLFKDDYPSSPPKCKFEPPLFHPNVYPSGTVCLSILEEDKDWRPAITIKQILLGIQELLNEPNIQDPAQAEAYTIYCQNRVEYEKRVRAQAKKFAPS
A number is an active result; – = inactive; ? = inconclusive; · = not tested or not shown; + = active, no number. Sampled rows, rich in hits. Any-hit rate of the full collection: about 1.8%. Unless noted, no rule for the calls is given here.

SMILES | core dimer inh | eIF4E 4G PPI | eIF4H FP inh | PABP polyA inh | PABP1 MLLE inh | SUMO HTRF inh
CC(C)CCn1cnc2c(oc3nc4c(cc32)CCCC4)c1=O | – | – | – | – | – | –
CC(C)OC(=O)c1sc2nc(-c3ccccc3)ccc2c1N | – | – | – | – | – | –
O=C(N/N=C/c1cc(Cl)cc([N+](=O)[O-])c1O)c1ccccc1NS(=O)(=O)c1cccs1 | – | – | – | – | – | 100
COC(=O)CSc1ncnc2c1sc1nc(-c3ccco3)c3c(c12)CC(C)(C)OC3 | 64 | · | – | – | · | –
O=C(O)CCC(=O)Nc1ccc(N2CCCCC2)c(C(=O)O)c1 | – | – | – | – | – | –
COCCN(CCOC)Cc1c(O)ccc2c1O/C(=C\c1ccc(C)o1)C2=O | – | · | 51 | – | – | –
COc1ccc(-c2cc3nc4ccccc4n3c(N)c2C#N)cc1 | – | – | – | – | – | 57
CCN(CC)C(=O)C1=C(C)N(Cc2ccc(OC)cc2)C(=O)C(CC(=O)NCc2cccc3ccccc23)C1 (stereo not drawn) | · | · | · | · | – | ·
CCOc1ccc(NCC(=O)N/N=C/C=C/c2ccccc2)cc1 | – | – | – | – | – | –
Cc1nc2cc(NC(=O)CS(=O)(=O)c3ccccc3)ccc2s1 | – | · | · | · | – | ·
Cc1oc2c(C)c(O)ccc2c(=O)c1-c1nncn1-c1ccccc1 | – | – | ? | + | – | –
Cc1ccc(C(=O)N2CCN(S(=O)(=O)c3ccccc3[N+](=O)[O-])CC2)o1 | – | – | 51 | – | – | –
CC1(OC(=O)CCc2ccccc2)C(=O)C=C2C=C(c3ccc(C#N)cc3)N(C3CC3)C=C2C1=O (stereo not drawn) | – | – | – | + | – | –
C/C(=N\Nc1ncnc2sc(C)c(C)c12)c1ccccn1 | – | · | ? | + | – | –
NC(=O)CN(c1ccccc1)C1SC(=O)N(Cc2ccccc2)C1=O (stereo not drawn) | – | – | – | – | 45 | –
OCc1c(Cl)nc2ccccn12 | – | – | – | + | – | –
CNC(=S)N/N=C/c1ccc(-c2ccc(Cl)c([N+](=O)[O-])c2)o1 | – | – | – | – | – | –
Fc1cccc(Cl)c1CNc1ccc(N2CCCC2)cc1 | – | 34.7 | – | – | – | –
C=CCn1c(-c2cccnc2)n[nH]c1=S | – | – | – | – | – | –
Cc1oc2c(C)c(O)ccc2c(=O)c1N1C(=O)c2ccccc2C1=O | – | – | – | – | – | –
O=C(CCS(=O)(=O)c1cccs1)N1CCN(c2ccc(F)cc2)CC1 | – | – | – | – | – | –
CCOC(=O)c1c(-c2ccc(C)o2)csc1N | – | – | 52 | + | – | –
O=C(OCc1nc2ccccc2s1)c1ccc(Br)o1 | – | – | 7.1 | + | – | –
CCOC(=O)CSc1nnc(-c2cc(OC)c(OC)c(OC)c2)o1 | – | – | – | – | – | –
CC(=O)N1CCc2[nH]c3ccc(C)cc3c2C1 | – | · | ? | + | – | –
SMILES | core dimer inh | eIF4E 4G PPI | eIF4H FP inh | PABP polyA inh | PABP1 MLLE inh | SUMO HTRF inh
O=C(NCCCCc1ccccc1)C1CC(c2cc(C(F)(F)F)cc(C(F)(F)F)c2)=NO1 (stereo not drawn) | – | – | – | – | – | –
CSCCC(NC(=O)c1ccco1)C(=O)N1CCN(C(c2ccccc2)c2ccccc2)CC1 (stereo not drawn) | · | · | · | · | – | ·
Cc1ccc(S(=O)(=O)c2c(N)n(CC3CCOC3)c3nc4ccccc4nc23)cc1 (stereo not drawn) | – | – | – | – | – | –
C=C(C)C(=O)Nc1cccc(C2=NOC3(C2)C[C@H](C(N)=O)N(C(=O)CC#N)C3)c1 (stereo partly drawn) | – | – | 89 | – | · | –
COc1ccc(CNC(=O)CC[C@H]2O[C@@H](n3cc(C)c(=O)[nH]c3=O)C[C@@H]2O)cc1 | · | · | · | · | – | ·
CC(C)c1ccc(N(CC(=O)NCCCN2CCOCC2)S(=O)(=O)c2ccccc2)cc1 | · | · | · | · | – | ·
O=C(O)Cn1nnc(-c2ccccc2)c1COc1ccccc1 | · | · | · | · | – | ·
CCOC(=O)c1nn(-c2ccccc2C)c(=O)cc1OCC(=O)N1CCN(c2ccccc2)CC1 | – | · | · | · | – | ·
O=C(O)c1cccc(-n2cccc2/C=C/[N+](=O)[O-])c1 | – | – | 94 | + | – | –
Cc1nc([N+](=O)[O-])c(C(=O)OCc2ccccc2C#N)n1C | – | – | + | + | – | –
CC(=O)c1c(N2CCOCC2)nc(=S)n(-c2ccccc2)c1C | – | – | – | – | 45.0 | –
Cc1oc(C)c2c(=O)ccc3c(c12)OC(N)=C(C#N)C3c1ccc(F)cc1 (stereo not drawn) | 46 | – | 70 | + | – | –
Cc1cc(SCc2ccc(Cl)cc2)nc(=O)[nH]1 | – | · | – | – | – | –
Cc1ccc(C(=O)CSc2ncnc3sc4c(c23)CCCC4)cc1 | – | 33 | – | – | – | –
N#Cc1c(N2CCCC(O)C2)nc(N)c2c(N)nc3c(c12)CC(=O)N3C12CC3CC(CC(C3)C1)C2 (stereo not drawn) | 52 | – | 91 | + | – | 99
NC(=O)c1sc2nc(-c3ccco3)ccc2c1N | – | – | 92 | + | – | 76
COc1ccc(-c2cc(-c3ccccc3)c(C#N)c(S(C)=O)n2)cc1 (stereo not drawn) | – | – | – | – | – | –
Cn1cccc1-c1cc(C(=O)N2CCc3c([nH]c4ccccc34)C2c2ccccn2)[nH]n1 (stereo not drawn) | – | 73 | – | – | – | –
NC(=O)NC(=O)COC(=O)c1cccc(NS(=O)(=O)/C=C/c2ccccc2)c1 | – | 34 | – | – | – | –
CCC(CC)c1nnc(NC(=O)CS(=O)(=O)c2ccc(C)cc2)s1 | – | · | – | – | – | –
CC1CC1C(=O)OCC(=O)Nc1cccc([N+](=O)[O-])c1 (stereo not drawn) | – | – | ? | + | – | –
COc1ccc(-c2cn3cccnc3n2)cc1NC(=O)c1cc(OC)c(OC)c(OC)c1 | – | – | + | + | – | –
CN1C(=O)/C(=C2/C=CC=CN2C)OC1=S | – | – | – | – | 40 | –
COC(=O)CCCC1=CC2=CC(=O)C(C)(OC(=O)c3cccs3)C(=O)C2=CN1C1CCCCC1 (stereo not drawn) | – | – | – | – | – | –
COc1ccccc1-n1cc(-c2ccc([N+](=O)[O-])cc2)[nH]c1=S | – | – | – | – | 39 | –
SMILES | core dimer inh | eIF4E 4G PPI | eIF4H FP inh | PABP polyA inh | PABP1 MLLE inh | SUMO HTRF inh
Cc1cc(C)n(CCc2nc(-c3cccs3)cs2)n1 | – | – | – | – | – | –
CCOC(=O)c1sc2nc(-c3ccco3)c3c(c2c1N)CC(C)(C)OC3 | – | · | – | – | – | –
O=C(O)c1cc(S(=O)(=O)Nc2ccc3cn[nH]c3c2)ccc1Cl | · | · | · | · | – | ·
CC(C)CCN1CCN(C2CSCCSC2)CC1CCO (stereo not drawn) | – | – | – | – | – | –
CC1CCCN(C(=O)CN2CCC(c3nc4ccc(Cl)cc4[nH]3)CC2)C1 (stereo not drawn) | – | – | 91 | + | – | –
Cn1cnc([N+](=O)[O-])c1S(=O)(=O)Oc1ccc(Cl)cc1 | · | · | · | · | 41 | ·
C=CC[C@H](CC(=O)N[C@H](CO)Cc1ccccc1)C(=O)N[C@H](COC(=O)[C@H](CC=C)CC(=O)OC(C)(C)C)Cc1c[nH]c2ccccc12 | · | · | · | · | – | ·
CC(=O)NC(CC(=O)Oc1ccc(C)cc1Br)c1ccccc1 (stereo not drawn) | · | · | – | – | – | –
O=C(O)CSc1ncnc2sc3c(c12)CCC3 | – | · | 60 | + | – | –
O=C(Cn1cnc2c(nnn2-c2ccccc2)c1=O)N1CCOCC1 | – | – | + | + | – | –

Screening results (PubChem BioAssay)
